Diaphorase act – compounds boosting diaphorase resazurin reduction – biochemical, uHTS, resorufin fluorescence, counter-screen for diaphorase-coupled primary assays, primary screen; AID 1229, 2008; activation factor at 20 µM; Diaphorase/resazurin coupled assay, 16 min; hits give high values; 1 = vehicle wells, 0 = NADH-free wells; 190,000 tested, 0.005% active;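 active = diaphorase activity raised at least twofold by the compound at 20 µM; inactive = activation factor below 2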
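Assay system: Purified diaphorase enzyme from Clostridium kluyveri | Amount: Enzyme 0.07 U/mL final | Dosing: Compound 20 µM once, DMSO 1% | Timing: 16 min reaction at room temperature | Detection: Fluorescence, excitation 544 nm and emission 590 nm | Evaluation: Higher resorufin formation from activation or reduction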
L major viab – Leishmania major promastigote growth inhibition, primary screen. Leishmania major promastigotes, resazurin fluorescence viability. inhibition, % at 10 µM. 200,000 tested, 9% active. AID 1063, 2008; in the data active = inhibition above about 50%;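 also: promastigotes grown with compound for 44 hours at 28 °C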
ROMK primary – ROMK potassium channel modulators, primary screen, cell-based, thallium flux, MLSMR library. ATP-sensitive inward rectifier potassium channel 1 (Homo sapiens), P48048. 130,000 tested, 2% active. B-score at 10 µM. Tet-inducible ROMK, thallium flux fluorescence; actives lie on both sides;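 active = signal ratio slope over the read window, or its plate-corrected B-score, at least 3 SD from the plate mean, either direction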;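 also: B-score of the F/F0 ratio slope over 7 to 12 s after thallium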
Target sequence (P48048 whole entry, looked up): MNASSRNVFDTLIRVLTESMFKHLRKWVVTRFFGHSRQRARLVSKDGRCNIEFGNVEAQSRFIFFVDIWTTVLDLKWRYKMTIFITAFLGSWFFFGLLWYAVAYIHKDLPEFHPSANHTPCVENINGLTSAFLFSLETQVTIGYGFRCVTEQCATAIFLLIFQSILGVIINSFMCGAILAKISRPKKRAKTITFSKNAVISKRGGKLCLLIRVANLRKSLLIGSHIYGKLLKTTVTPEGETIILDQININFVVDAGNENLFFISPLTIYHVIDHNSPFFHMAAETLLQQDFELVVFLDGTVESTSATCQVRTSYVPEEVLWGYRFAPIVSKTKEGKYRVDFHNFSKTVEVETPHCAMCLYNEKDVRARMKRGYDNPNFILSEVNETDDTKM
Cl transport mod – KCC2 cotransporter modulators, thallium flux, primary screen, cell-based, HEK293 KCC2, FluoZin-2 fluorescence, MLSMR | Solute carrier family 12 member 5 (Homo sapiens), Q9H2X9 | KCC2 cells, thallium flux FluoZin-2 fluorescence | B-score of Tl+ flux slope (higher = more flux/activation; lower = inhibition) at 10 µM | 190,000 tested, 2.2% active;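 active = thallium flux slope and its plate-corrected score both differing from the plate sample mean at a set confidence after two filtering rounds, in either direction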;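 also: slope of fluorescence scaled to starting intensity during 10 to 20 s after thallium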
Diaphorase inh – diaphorase inhibitors and chemical oxidizers, primary screen, counter-screen for diaphorase-coupled primary assays, biochemical, uHTS, resorufin fluorescence. 190,000 tested, 0.69% active. inhibition, % at 20 µM. diaphorase resazurin-to-resorufin fluorescence, NADH, 16 min; bacterial (C. kluyveri) enzyme, not human. AID 1217, 2008;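 active = primary screen inhibition at 20 µM above a set limit, cut at about 50% in these data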
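Assay system: diaphorase enzyme from Clostridium kluyveri; Input: enzyme working solution with 0.14 U/mL diaphorase; Timing: 16 min at room temperature; Technique: resorufin fluorescence, excitation 544 nm, emission 590 nm; Benchmarks: positive control minus NADH, DMSO neutral control.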
WT yeast gro inh – growth inhibition of WT strain, primary screen, mitochondrial fusion inhibitor project, WT and mutant strains, chemical genetic. mitochondrial fusion phenotypic screen. inhibition, % at 10 µM. 190,000 tested, 2.1% active; in the data active = inhibition above about 58%; tested in S. cerevisiae
A number is an active result; i = inactive; nt = no result given. In the library only some 12% were active in any assay of this set; here they are far more common.

SMILES	Diaphorase act	L major viab	ROMK primary	Cl transport mod	Diaphorase inh	WT yeast gro inh
COc1ccc(-c2cc(C(=O)OCC(=O)N(C)C3CCS(=O)(=O)C3)c3ccccc3n2)cc1OC (stereo not drawn)	i	i	i	i	i	i
Cc1ccc(Nc2cc(C)nn2-c2nc(C)cc(C)n2)cc1	i	92	nt	i	i	75
CC(=O)c1cc(CN2CCN(CCC(C)C)C(CCO)C2)cs1 (stereo not drawn)	nt	nt	nt	i	nt	nt
Cc1ccc(C(=O)Nc2ccccc2Sc2ccccc2)cc1	i	i	nt	i	i	i
COc1ccc(CCN2C(=O)NC(NS(=O)(=O)c3ccc(N)cc3)(C(F)(F)F)C2=O)cc1OC (stereo not drawn)	i	i	i	i	i	i
COC(=O)C1CCN(C(=O)Nc2ccccc2)CC1	i	i	i	i	i	i
CC(C(=O)OCC(=O)Nc1cccc(S(=O)(=O)N2CCOCC2)c1)N1C(=O)c2ccccc2C1=O (stereo not drawn)	i	i	i	i	i	i
Cc1cc(C)n(-c2nc(C)nc(NCc3ccccc3)n2)n1	i	59.3	i	nt	i	i
CCc1ccc(NC(=O)C(=S)NC2CCCCC2)cc1	i	i	i	i	i	i
NC(=O)C1CCCN(Cc2ccc(Cl)cc2)C1 (stereo not drawn)	i	79	nt	nt	i	i
COc1cccc(OCC(O)CN2CC(C)CC(C)C2)c1 (stereo not drawn)	i	88	nt	i	i	i
CC(=O)c1sc(NC(=O)COc2ccc(C(C)C)c(C)c2)nc1C	i	i	i	i	i	i
O=C(O)c1ccc2c(=O)n(-c3ccc(F)c(Cl)c3)c(=S)[nH]c2c1	nt	nt	nt	i	nt	nt
COc1ccc(S(=O)(=O)N2CCC(CN3C(=O)c4cccc5cccc(c45)C3=O)CC2)cc1	i	98.2	i	i	i	i
O=C(NCC1CCCO1)C(c1cccs1)N(Cc1ccccc1Cl)C(=O)c1ccc(-c2ccccc2)[nH]1 (stereo not drawn)	i	99.8	i	i	i	i
Cc1cc(S(=O)(=O)Nc2c(C)ccc3nsnc23)ccc1F	i	i	nt	i	i	i
O=C(O)c1cc(N/N=C/C=C/c2ccccc2)ccc1Cl	i	i	i	i	i	i
CC(=O)Nc1sc(-c2ccccc2)nc1-c1ccccc1	i	i	nt	i	i	i
Cc1nc2ccccc2nc1OCc1ccccc1	i	i	nt	i	i	i
O=C(COc1ccc(Cl)cc1Cl)NCCCN1CCOCC1	i	94	nt	nt	i	i
Cc1nnc(C)n1/N=C/c1cc2ccccc2nc1Cl	i	i	i	i	i	i
Cc1cc(C(=O)N2CCc3c([nH]c4ccccc34)C2c2c(F)cccc2Cl)no1 (stereo not drawn)	i	i	nt	nt	57	i
COC(=O)c1ccccc1NC(=O)COC(=O)CSc1nnc(N)s1	i	i	i	i	i	i
CC(=O)c1cccc(NC(=O)C(OC(=O)c2ccccc2NS(=O)(=O)c2cccs2)c2ccccc2)c1 (stereo not drawn)	i	i	i	i	i	i
O=C(CCC(=O)Nc1cccc(Cl)c1)N/N=C/c1cc([N+](=O)[O-])ccc1O	i	i	i	i	i	i
SMILES	Diaphorase act	L major viab	ROMK primary	Cl transport mod	Diaphorase inh	WT yeast gro inh
COc1ccc(N=Nc2nc3ccc(Br)cc3n2C)cc1	i	i	nt	nt	i	i
Cc1ccc2[nH]c(=O)c3cc(C(=O)N(CCCOC(C)C)Cc4ccco4)sc3c2c1	i	75	nt	nt	i	i
O=C(CCc1ccccc1)Nc1nnc(-c2ccc3c(c2)CCCC3)o1	i	i	nt	i	i	66
CN(C)S(=O)(=O)c1ccc(C(=O)Nc2nnc(-c3cccs3)o2)cc1	i	53.0	i	i	i	i
O=C(Nc1ccccc1Sc1ccccc1)c1ccc(F)cc1	i	i	i	i	i	77.8
CC(C)CC(C(=O)NC(C)(C)C)N(CC1CCCO1)C(=O)c1snc(C(N)=O)c1N (stereo not drawn)	nt	i	i	i	nt	i
COc1ccc(C(=O)NC(=S)Nc2ccccc2N2CCCCC2)cc1[N+](=O)[O-]	i	99	i	i	i	i
Cc1ccccc1OCCN1C(=O)C(=O)c2cccc(C)c21	i	i	i	i	i	i

Assay outcomes deposited in PubChem by several laboratories.
